The text below walks through data of ChEMBL document CHEMBL1150378, “Synthesis and in vitro antiprotozoal activities of water-soluble, inexpensive 3,7-bis(dialkylamino)phenoxazin-5-ium derivatives” (J Med Chem, 2008).

Assay [1] deals with Trypanosoma brucei rhodesiense. Briefly: Antitrypanosomal activity against Trypanosoma brucei rhodesiense STIB900. The class given is functional, organism-based. The method, boiled down: (§1)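 Test compounds were made up as 10 mg/mL stocks in 100% DMSO, warmed or sonicated to dissolve, then diluted in serum-free medium and brought to working concentration in complete medium without hypoxanthine. DMSO was at most 1% in the top-concentration wells. IC50 was determined by previously described methods, with values from two replicate experiments. Reference drugs were chloroquine, melarsoprol, benznidazole, miltefosine and podophyllotoxin (L6).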

Assay [2] is described as follows: Selectivity index, Ratio of IC50 for rat L6 cells to IC50 for Trypanosoma cruzi Tulahuen C2C4. It is filed as functional. The method, boiled down:
(§2)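 Selectivity index is the L6 myoblast cytotoxicity IC50 divided by the IC50 against the respective parasite. Both IC50 values come from two replicate experiments, with compounds diluted from 10 mg/mL DMSO stocks and final DMSO at most 1%.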

A short description of assay [3]: Selectivity index, Ratio of IC50 for rat L6 cells to IC50 for Trypanosoma brucei rhodesiense STIB900. It is filed as functional. The method, boiled down: as §2
A short description of assay [4]: Selectivity index, Ratio of IC50 for rat L6 cells to IC50 for Leishmania donovani MHOM-ET-67/L82 axenic amastigotes. It is filed as functional. In short, it runs like this: as §2
In another assay the test system is L6. Put plainly: Cytotoxicity against rat L6 cells. It is filed as cell-based. The method, boiled down: as §1
A further assay deals with Trypanosoma cruzi. Briefly: Antitrypanosomal activity against Trypanosoma cruzi Tulahuen C2C4. The class given is functional, organism-based. The method, boiled down:
as §1

Assay [5] can be described thus: Selectivity index, Ratio of IC50 for rat L6 cells to IC50 for Plasmodium falciparum K1. It is filed as functional. The method, boiled down: as §2
The next assay deals with Plasmodium falciparum. Briefly: Antiplasmodial activity against chloroquine and pyrimethamine-resistant Plasmodium falciparum K1. It is filed as functional, organism-based. In short, it runs like this: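 Compounds were prepared as 10 mg/mL DMSO stocks, diluted in serum-free medium, then brought to test concentrations in complete medium without hypoxanthine. DMSO was at most 1% in the top-concentration wells. IC50 values come from two replicate experiments, with chloroquine as the reference standard. Rat L6 myoblast IC50 served for the selectivity index.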

A further assay concerns Leishmania donovani. Briefly: Antileishmanial activity against Leishmania donovani MHOM-ET-67/L82 axenic amastigotes. It is filed as functional, organism-based. In short, it runs like this:
as §1

The structures appear in SMILES notation.

As for `CCN(CC)c1ccc2nc3ccc(N(CC)CC)cc3[o+]c2c1.[Cl-]`, the IC50 in assay [1] stood at 0.228 µM; with L6 it was 6.7 µM; in the assay with Trypanosoma cruzi, 0.036 µM; with Plasmodium falciparum, 0.003 µM; in the assay on Leishmania donovani, 0.214 µM. In addition, the “Ratio IC50” value in assay [2] is 185.4; in assay [3] it was 29.4; in assay [4] it was 31.3; in [5] it was 2410.

For `CCN(CC)c1ccc2nc3ccc(N4CCOCC4)cc3[o+]c2c1.[Cl-]`, the IC50 in [1] is 4.07 µM; in the assay on L6 it was 40.1 µM; in the assay on Trypanosoma cruzi, 2.94 µM; with Plasmodium falciparum, 0.029 µM; with Leishmania donovani it was 16.3 µM. Moreover, the “Ratio IC50” value in assay [2] stood at 13.6; in [3], 9.9; in [4], 2.5; in assay [5] it was 1363.6.

As to `CCCN(CCC)c1ccc2nc3ccc(N4CCOCC4)cc3[o+]c2c1.[Cl-]`, the IC50 in assay [1] came out at 0.871 µM; in the assay with L6, 19.3 µM; in the assay on Trypanosoma cruzi it was 0.406 µM; with Plasmodium falciparum it was 0.005 µM; in the assay with Leishmania donovani it was 0.754 µM. For the same compound, the “Ratio IC50” value in assay [2] is on record as 47.6; in assay [3] it was 22.2; in [4], 25.6; in [5] it was 3883.

As to `CN(C)c1ccc2nc3ccc(N4CCSCC4)cc3[o+]c2c1.[Cl-]`, the IC50 in assay [1] was 5.47 µM; with L6, 22.2 µM; with Trypanosoma cruzi, 0.608 µM; in the assay on Plasmodium falciparum, 0.006 µM; in the assay on Leishmania donovani, 14.4 µM. Also, the “Ratio IC50” value in [2] is listed as 36.6; in assay [3], 4.1; in [4], 1.5; in [5] it was 4022.5.

Take `CCN(CC)c1ccc2nc3ccc(N4CCSCC4)cc3[o+]c2c1.[Cl-]`: the IC50 was 1.61 µM in [1]; 21.7 µM in the assay with L6; 0.154 µM in the assay on Trypanosoma cruzi; 0.008 µM in the assay on Plasmodium falciparum; 1 µM in the assay on Leishmania donovani. The “Ratio IC50” value in assay [2] was 141.1; in assay [3] it was 13.5; in [4], 21.6; in [5] it was 2822.

Regarding `CCCN(CCC)c1ccc2nc3ccc(N4CCSCC4)cc3[o+]c2c1.[Cl-]`, the IC50 in [1] amounted to 1.51 µM; with L6, 7.01 µM; in the assay with Trypanosoma cruzi, 0.163 µM; with Plasmodium falciparum, 0.007 µM; in the assay on Leishmania donovani, 1.17 µM. Moreover, the “Ratio IC50” value stood at 43.1 in assay [2], 4.6 in assay [3], 6 in assay [4] and 976.7 in assay [5].

In the case of `[Cl-].c1cc2nc3ccc(N4CCCCC4)cc3[o+]c2cc1N1CCCCC1`, the half-inhibitory concentration (IC50) came out at 0.154 µM in [1]; 5.47 µM in the assay with L6; 0.081 µM in the assay on Trypanosoma cruzi; 0.005 µM with Plasmodium falciparum; 1.14 µM in the assay on Leishmania donovani. In addition, the “Ratio IC50” value in [2] is 67.7; in assay [3], 35.6; in assay [4] it was 4.8; in assay [5], 1050.

As for `CN(C)c1ccc2nc3ccc(N4CCCCC4)cc3[o+]c2c1.[Cl-]`, the IC50 in assay [1] was found to be 0.843 µM; with L6 it was 22.5 µM; in the assay with Trypanosoma cruzi, 0.174 µM; in the assay with Plasmodium falciparum, 0.003 µM; in the assay with Leishmania donovani, 1.66 µM. In addition, the “Ratio IC50” value in assay [2] amounted to 129; in [3], 26.7; in [4], 13.6; in [5] it was 7740.

Consider `CCN(CC)c1ccc2nc3ccc(N4CCCCC4)cc3[o+]c2c1.[Cl-]`, for which the IC50 came out at 0.245 µM in assay [1]; 6.43 µM with L6; 0.048 µM in the assay with Trypanosoma cruzi; 0.003 µM in the assay on Plasmodium falciparum; 1.44 µM with Leishmania donovani. For the same compound, the “Ratio IC50” value in assay [2] is on record as 132.8; in assay [3], 26.3; in assay [4], 4.5; in [5], 2390.

As for `CCCN(CCC)c1ccc2nc3ccc(N4CCCCC4)cc3[o+]c2c1.[Cl-]`, the IC50 in assay [1] was determined as 0.238 µM; in the assay with L6, 0.79 µM; in the assay with Trypanosoma cruzi, 0.023 µM; in the assay with Plasmodium falciparum it was 0.008 µM; in the assay with Leishmania donovani, 0.098 µM. In addition, the “Ratio IC50” value was found to be 35.1 in assay [2], 3.3 in assay [3], 8.1 in assay [4] and 105.3 in assay [5].

Take `CCCCN(CCCC)c1ccc2nc3ccc(N4CCCCC4)cc3[o+]c2c1.[Cl-]`: the IC50 turned out to be 0.269 µM in assay [1]; 0.09 µM in the assay with L6; 0.058 µM in the assay with Trypanosoma cruzi; 0.007 µM in the assay with Plasmodium falciparum; 0.002 µM in the assay with Leishmania donovani. The “Ratio IC50” value was determined as 1.5 in assay [2], 0.3 in [3], 37 in assay [4] and 12.3 in assay [5].

Turning to `CCCCCCN(CCCCCC)c1ccc2nc3ccc(N4CCCCC4)cc3[o+]c2c1.[Cl-]`, the IC50 in assay [1] stood at 0.014 µM; in the assay on L6, 0.2 µM; with Trypanosoma cruzi it was 0.021 µM; in the assay with Plasmodium falciparum, 0.004 µM; in the assay with Leishmania donovani, 0.014 µM. Besides, the “Ratio IC50” value in assay [2] is listed as 9.6; in assay [3] it was 13.7; in [4], 13.7; in assay [5], 48.

With `[Cl-].c1cc2nc3ccc(N4CCCC4)cc3[o+]c2cc1N1CCCC1`, the IC50 came out at 0.16 µM in assay [1]; 3.93 µM in the assay with L6; 0.121 µM in the assay on Trypanosoma cruzi; 0.003 µM in the assay on Plasmodium falciparum; 0.037 µM in the assay with Leishmania donovani. Also, the “Ratio IC50” value in [2] was 32.6; in [3], 24.6; in assay [4], 107.7; in assay [5], 1400.

Consider `CCCN(CCC)c1ccc2nc3ccc(N(CCC)CCC)cc3[o+]c2c1.[Cl-]`, for which the IC50 is 0.023 µM in assay [1]; 0.4 µM in the assay with L6; 0.017 µM with Trypanosoma cruzi; 0.002 µM in the assay on Plasmodium falciparum; 0.002 µM in the assay with Leishmania donovani. Moreover, the “Ratio IC50” value in [2] came to 23.6; in assay [3], 17.4; in assay [4], 165; in assay [5], 165.

For the compound `[Cl-].c1cc2nc3ccc(N4CCOCC4)cc3[o+]c2cc1N1CCOCC1`, the IC50 is 8.73 µM in assay [1]; 28.6 µM in the assay with L6; 7.09 µM in the assay with Trypanosoma cruzi; 0.431 µM in the assay on Plasmodium falciparum; 5.18 µM with Leishmania donovani. The “Ratio IC50” value in assay [2] is 4; in [3] it was 3.3; in [4], 5.5; in assay [5], 66.5.

For `CCN(CC)c1ccc2nc3ccc(N4CCCC4)cc3[o+]c2c1.[Cl-]`, the IC50 came out at 0.168 µM in assay [1]; 7.77 µM in the assay with L6; 0.056 µM in the assay with Trypanosoma cruzi; 0.006 µM in the assay on Plasmodium falciparum; 0.654 µM in the assay with Leishmania donovani. In addition, the “Ratio IC50” value in [2] is reported as 139; in [3], 46.3; in [4] it was 11.9; in [5], 1390.

With `CCCN(CCC)c1ccc2nc3ccc(N4CCCC4)cc3[o+]c2c1.[Cl-]`, the 50% inhibitory concentration (IC50) in assay [1] worked out at 0.016 µM; in the assay on L6, 0.92 µM; with Trypanosoma cruzi it was 0.036 µM; with Plasmodium falciparum, 0.003 µM; with Leishmania donovani, 0.016 µM. Further, the “Ratio IC50” value came out at 25.4 in assay [2], 59.2 in assay [3], 59.2 in assay [4] and 355 in [5].

Regarding `CN(C)c1ccc2nc3ccc(N4CCCC4)cc3[o+]c2c1.[Cl-]`, the IC50 in assay [1] was 0.091 µM; in the assay on L6, 13.1 µM; with Trypanosoma cruzi, 0.258 µM; in the assay with Plasmodium falciparum it was 0.006 µM; in the assay with Leishmania donovani it was 1.71 µM. For the same compound, the “Ratio IC50” value was 51 in assay [2], 144.4 in assay [3], 7.7 in assay [4] and 2166.5 in assay [5].

For `CN(C)c1ccc2nc3ccc(N4CCOCC4)cc3[o+]c2c1.[Cl-]`, the IC50 is 2.59 µM in assay [1]; 49.8 µM with L6; 5.06 µM in the assay with Trypanosoma cruzi; 0.023 µM in the assay with Plasmodium falciparum; 1.05 µM with Leishmania donovani. Also, the “Ratio IC50” value amounted to 9.8 in assay [2], 19.2 in [3], 47.2 in assay [4] and 2153.9 in assay [5].

With `CCCCCN(CCCCC)c1ccc2nc3ccc(N4CCCCC4)cc3[o+]c2c1.[Cl-]`, the IC50 was 0.022 µM in assay [1]; 0.14 µM with L6; 0.015 µM in the assay on Trypanosoma cruzi; 0.002 µM in the assay with Plasmodium falciparum; 0.002 µM in the assay on Leishmania donovani. Besides, the “Ratio IC50” value was 9 in assay [2], 6.3 in [3], 63 in assay [4] and 63 in assay [5].

Compound `O=C(Cn1ccnc1[N+](=O)[O-])NCc1ccccc1` [BENZNIDAZOLE] returned an IC50 in the assay with Trypanosoma cruzi of 0.866 µM.

The compound `CCCCCCCCCCCCCCCCOP(=O)([O-])OCC[N+](C)(C)C` [MILTEFOSINE] yielded an IC50 in the assay with Leishmania donovani of 0.28 µM.

The compound `COc1cc([C@@H]2c3cc4c(cc3[C@H](O)[C@H]3COC(=O)[C@H]23)OCO4)cc(OC)c1OC` [PODOFILOX] had an IC50 in the assay on L6 of 0.02 µM.
